Source: PubChem BioAssay
CHOP inhibitor: inhibitors of CHOP induction in ER stress response; AID 2732; hit rate 3.8% among 220,000; CHO-K1 CHOP-promoter luciferase, tunicamycin-induced, 15-18 h; inhibition, % at 10 µM;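 active = compounds that reduced the stress-induced luciferase reporter signal by more than about 70% of percent inhibition, limit read from the data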;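 also: 0% = tunicamycin plus vehicle and 100% = wells without tunicamycin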
Dynein transport: blocks dynein driven cargo transport along microtubules | 3617.4 mouse cells, GR-EGFP nuclear translocation imaging; test concentration mostly 20 µM; stimulated with dexamethasone, 1 µM; active compounds read low | hit rate 0.47% among 220,000 | z-score, hits read low;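 active = plate z-score of nuclear minus cytoplasmic receptor signal below a set negative limit, without overly bright fluorescence or cell loss, cut at about -3.5 in these data, passing the limit was not always enough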;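 also: z-score of nuclear minus cytoplasmic ring GR-EGFP intensity difference per well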
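Medium: Induction medium lacking tetracycline, stripped serum | Probe or stimulus: 1.0 µM final dexamethasone stimulus | Schedule: 48 h induction, then 1 h compound, then 30 min agonist, 37 °C | Signal: Automated 10x imaging of fixed Hoechst-stained cells | Evaluation: Per-cell GR-EGFP intensity, nucleus versus surrounding cytoplasmic ring, well-averaged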
L major viab: Leishmania major promastigote growth inhibition | Leishmania major promastigotes, resazurin fluorescence viability | hit rate 9% among 200,000 | inhibition, % at 10 µM; in the data active = inhibition above about 50%;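 also: promastigotes grown with compound for 44 hours at 28 °C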
bCat nuc transl: alters nuclear translocation of beta-catenin in HeLa cells; AID 1665; immunofluorescence imaging; nuclear translocation activity, % at 5 µM; hit rate 0.3% among 190,000;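 active = nuclear translocation activity above 50% at 5 µM, with a well cell count of 50 or more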;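 also: per-cell ratio of nuclear to cytoplasmic median beta-catenin stain intensity; plate controls were DMSO negative control for no effect and GSK-3 inhibitor IX positive control for full effect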
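Technique: fluorescence imaging of beta-catenin antibody stain plus DAPI / Material: human HeLa cell line / Incubation: compound treatment 24 h, 37°C, 5% CO2 / Read-out basis: % activation of per-cell nuclear versus cytoplasmic median beta-catenin signal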
MT stabilize HCS: microtubule stabilizers in HeLa cells. HeLa tubulin immunostaining HCS, 24 h; share of cells brighter than vehicle mean+2SD. % tubulin-high responders, % at 10 µM. hit rate 0.83% among 200,000. AID 2205;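 active = plate Z-score above 3 for both tubulin-high and condensed-nucleus cell shares, with cell loss under 80%, at 10 µM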;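 also: anti alpha tubulin signal scored within the nucleus-defined area of each cell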
Autophagy HCS: modulators of autophagy; calls only at 10 µM (by protocol); hit rate 0.98% among 190,000; MEF GFP-LC3 puncta imaging; test concentration mostly 10 µM;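 active = percentage of spot-positive cells more than 3 SD above its plate mean, without a fluorescence outlier flag or 80% toxicity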;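 also: spot-positive cell cutoff set from DMSO-treated cells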
L major 1uM: inhibitors of Leishmania major promastigote growth, repeat at 1 uM; shares compounds with L major viab; L. major promastigote growth, resazurin fluorescence, 48 h; inhibition, % at 1 µM; hit rate 13% among 1,100; AID 1258;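 active = inhibition above about 50% in both repeat tests, limit read from the data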
Starred values were filed as active, the others as inactive; i = inactive; nt = not tested or not shown; + = active, no number. Compounds with a hit are over-represented: about 12% of the library has one in this group of screens.

SMILES | CHOP inhibitor | Dynein transport | L major viab | bCat nuc transl | MT stabilize HCS | Autophagy HCS | L major 1uM
S=c1[nH]c(-c2ccccc2)cs1 | -6.2 | 0.965 | 77.3* | -3.4 | 6.5 | i | -9.3
CC(CCc1ccc(O)cc1)N(C)CCc1ccccc1 (stereo unspecified) | 30.4 | -0.943 | 94.1* | -2.1 | 6.7 | i | 25.8
CC/C(=N\NC(=O)c1cc(C)nc2ccccc12)c1ccc(C)s1 | 19.5 | -0.161 | 0.4 | -1.7 | 3.6 | i | nt
CN(C)c1ccnc(Nc2ccc(O)cc2)c1C#N | -14.1 | 0.619 | -6.7 | -1.6 | 2.0 | i | nt
COc1ccc(-c2nnn3c2nc(NCc2ccccc2)c2ccccc23)cc1 | -2.0 | -0.413 | 12.5 | -4.5 | 3.5 | i | nt
CCCCNC(=O)N1CCN(Cc2ccc(F)cc2)CC1 | 12.3 | 1.54 | 0.3 | -0.3 | 3.7 | i | nt
C=CCOc1ccc2ccccc2c1/C=N/O | 4.2 | -0.556 | 51.1* | nt | 1.0 | i | 0.7
C=CCSC(=S)NC1CCS(=O)(=O)C1 (stereo unspecified) | 70.4* | -2.71 | 93.1* | 0.1 | 1.8 | i | 5.6
O=Cc1ccc(OC2OCCOC2Oc2ccc(C=O)cc2)cc1 (stereo unspecified) | 29.1 | -0.0914 | 53.2* | -4.0 | 5.5 | i | 1.5
O=[N+]([O-])c1cc(Cl)cc(C2=NCCN2)c1 | -14.9 | 1.62 | 51.6* | nt | 4.5 | i | -15.0
O=C1CCC(CCC(=O)N2CCCC(C(=O)c3ccc4c5c(cccc35)CC4)C2)=NN1 (stereo unspecified) | 32.9 | 0.753 | 9.2 | -0.8 | 4.3 | i | nt
[O-][N+]1=c2ccc(Nc3ccccc3)cc2=NC12CCCCC2 | -22.8 | -1.38 | 100.4* | 11.5 | 29.1* | i | 66.1*
COc1ccc(C2=NN(C(=O)CSc3ncccn3)C(c3ccc(C)cc3)C2)cc1 (stereo unspecified) | -8.4 | -0.365 | 26.5 | -3.2 | 5.0 | i | nt
COc1ccc(C2SCC(=O)N2c2nnc(C34CC5CC(CC(C5)C3)C4)s2)cc1 (stereo unspecified) | -2.8 | 0.195 | 98.4* | -0.5 | 1.9 | i | -10.1
Cn1c(-c2ccc(-c3ccccc3)cc2)c[nH]c1=S | 21.0 | 0.269 | 57.2* | 2.4 | 11.4 | i | -3.7
O=C(COC(=O)c1cn(-c2ccccc2)nc1-c1ccccc1)c1cccc([N+](=O)[O-])c1 | 46.2 | 2.04 | 0.5 | -0.7 | 2.8 | i | nt
CN(C(=O)COC(=O)c1ccc2ccccc2n1)C1CCS(=O)(=O)C1 (stereo unspecified) | -10.9 | -0.137 | -4.5 | -0.2 | 2.8 | i | nt
COc1cc(/C=C(\C#N)C(=O)Nc2ccc3c(c2)OCCO3)ccc1O | -35.4 | 2.73 | nt | -0.7 | nt | nt | nt
C=CCNC1=C(Cl)C(=O)N(c2ccccc2Cl)C1=O | 11.5 | -1.26 | -3.7 | -1.6 | 3.4 | i | nt
CCN(CC)S(=O)(=O)c1ccc2c(c1)nc(CCC(=O)Nc1ccc(N3CCOCC3)cc1)n2C | 2.1 | 1.33 | -1.4 | -3.1 | 1.8 | i | nt
CCOC(=O)C1(N(CC)CC)Sc2cc(C)ccc2NC1=O (stereo unspecified) | nt | -0.716 | 93.8* | -1.8 | 2.2 | i | -1.1
CNC(=O)/C=C1\NC(C)(C)Cc2c1ccc1ccccc21 | 36.9 | -2.11 | 54.3* | -0.3 | 3.7 | i | 5.2
COc1ccc(C(N)CCc2ccc(C)o2)cc1 (stereo unspecified) | 9.0 | 1.24 | 53.5* | -1.3 | 6.9 | i | -15.0
COc1ccc(C2=NN(c3nc4ccccc4s3)C(=O)/C2=C\N(C)C)cc1 | 37.4 | -0.374 | 53.9* | -2.7 | 4.7 | i | -17.6
CCC(=O)Nc1cc(ON=C(C)C)cc([N+](=O)[O-])c1 | 10.1 | 2.68 | 4.3 | nt | 3.0 | i | nt
SMILES | CHOP inhibitor | Dynein transport | L major viab | bCat nuc transl | MT stabilize HCS | Autophagy HCS | L major 1uM
Cc1ccc(NC(=O)CN2CCCCCC2)cc1[N+](=O)[O-] | 14.2 | 0.314 | 7.3 | -2.0 | 3.0 | i | nt
CCOCCCNC(=O)C(c1ccc(C)cc1)N(Cc1cccs1)C(=O)CNC(C)=O (stereo unspecified) | 33.3 | 2.57 | 4.4 | -2.5 | 1.2 | i | nt
O=C1CC(c2ccc(Br)cc2)NC(c2ccc(Br)cc2)C1c1ccccc1 (stereo unspecified) | 54.2 | -0.187 | 89.7* | 1.5 | 2.4 | i | -4.2
N#Cc1cc(Oc2ccc3ccccc3c2)c(-n2nnc3ccccc32)cc1C#N | 27.2 | -0.338 | 52.1* | nt | 3.0 | i | 95.7*
O=c1[nH][nH]cc1C=Nc1ccccc1O | 11.1 | -0.186 | 97.9* | 0.7 | 5.0 | i | -4.4
COCC(=O)N/N=C/c1ccc(Sc2nc3ccccc3s2)o1 | 21.6 | -0.33 | 81.3* | 12.2 | 3.1 | i | -8.3
O=c1oc2ccccc2c2c1SC(C(F)(F)F)C2 (stereo unspecified) | 1.6 | -0.0785 | -3.5 | 2.2 | 4.4 | i | nt
O=C(COC(=O)c1cc[n+]([O-])cc1)NCc1ccccc1Cl | 1.7 | -0.781 | -5.8 | -4.4 | 1.4 | i | nt
COc1cccc(-n2nnnc2SCC(=O)Nc2ccc(C(C)=O)cc2)c1 | 54.5 | -0.0569 | 1.7 | 2.0 | 5.0 | i | nt
COCC(C)NC(=O)CCS(=O)(=O)c1nc(-c2ccc(OC)cc2)cc(C(F)(F)F)n1 (stereo unspecified) | -88.5 | -3.16 | -1.8 | 2.9 | 4.2 | i | nt
COc1ccccc1/C=C/C(=O)NCC(=O)N1CCC(N(C)C2CCCC2)CC1 | 1.7 | 2.07 | 7.2 | -4.8 | 4.8 | i | nt
Cc1occc1C(=O)NNC(=O)C1CCCCC1 | -0.8 | 2.61 | 71.8* | 0.2 | 4.1 | i | -14.7
Cc1cccc(Nc2nc(N3CCN(C)CC3)nc(N)c2[N+](=O)[O-])c1 | 6.0 | -0.27 | 96.0* | -0.4 | 4.6 | i | -2.6
N#C/C(C(=O)N1CCCCC1)=C1/N=C(N)c2ccccc21 | 8.2 | -0.195 | 60.8* | -1.2 | 1.2 | i | -5.1
Cc1[nH]c2c(ccc3ccccc32)c1C1C(CCN)C1(C)C (stereo unspecified) | 92.0* | 10.1 | 100.4* | 2.6 | 4.0 | i | -21.2
N=c1c(-c2nc3ccccc3[nH]2)cc(C(=O)c2cccs2)nn1-c1ccc(Cl)cc1 | nt | 0.136 | 91.4* | nt | 3.8 | + | 35.0
Cn1nc(/C=C/c2ccccc2)ccc1=O | 18.1 | 3.08 | -1.5 | -4.4 | 3.0 | i | nt
CSCCC(NC(=O)c1cccc([N+](=O)[O-])c1)C(=O)O (stereo unspecified) | 10.4 | -0.183 | 78.7* | -3.6 | 4.6 | i | -2.3
c1ccc2c(NC3CCCC3)nnc(NC3CCCC3)c2c1 | -22.8 | 1.22 | 97.2* | 0.1 | 2.5 | i | 11.9
CCOc1c(Cl)cc(C(=O)NCCN2CCCCC2)cc1Cl | 49.1 | -1.41 | 4.4 | 0.9 | 2.3 | i | nt
O=C(c1cccc(Br)c1)c1cn(-c2ccccc2)nc1C(=O)c1ccccc1 | -37.9 | 0.214 | 87.7* | -2.2 | 2.1 | i | 6.6
COc1ccc(C)cc1NC(=O)CN(c1ccc(F)cc1)S(C)(=O)=O | 13.1 | -0.938 | -2.5 | -6.1 | 4.9 | i | nt
